Measurements taken from ChEMBL document CHEMBL1921744, “Lipophosphonoxins: new modular molecular structures with significant antibacterial properties” (J Med Chem, 2011).
In brackets after ≈: the same amount, converted by molar mass. Activity calls are given as the source filed them. The rule behind the calls is not given here.

Experiments:
Enterococcus faecium [1] = experiment: Antibacterial activity against Enterococcus faecium ATCC 19434; format: functional
In short: (§1)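 Incubation 24/48 h at 37 °C. MIC read as the lowest concentration inhibiting growth. MBC determined by transferring 10 μL from wells onto blood agar, taken as the lowest concentration with no visible growth.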

Enterococcus faecalis [2] = experiment: Antibacterial activity against Enterococcus faecalis ATCC 29212; format: functional
Enterococcus faecium [3] = experiment: Antibacterial activity against vancomycin-resistant Enterococcus faecium SR7917; format: functional
Enterococcus faecalis [4] = experiment: Antibacterial activity against vancomycin-resistant Enterococcus faecalis SR7914; format: functional
Staphylococcus aureus [5] = experiment: Antibacterial activity against methicillin-sensitive Staphylococcus aureus ATCC 29213; format: functional; in short: as §1
Staphylococcus aureus [6] = experiment: Antibacterial activity against methicillin-resistant Staphylococcus aureus SR3637; format: functional
Enterococcus faecalis [7] = experiment: Antibacterial activity against Enterococcus faecalis CCM 4224 after 24 to 48 hrs by microdilution method; format: functional; in short: as §1
Staphylococcus aureus [8] = experiment: Antibacterial activity against Staphylococcus aureus CCM 4223 after 24 to 48 hrs by microdilution method; format: functional; in short: as §1
Bacillus subtilis [9] = experiment: Antibacterial activity against Bacillus subtilis after 24 to 48 hrs by microdilution method; format: functional; in short: as §1
Streptococcus agalactiae = experiment: Antibacterial activity against Streptococcus agalactiae after 24 to 48 hrs by microdilution method; format: functional; in short: as §1
Escherichia coli = experiment: Antibacterial activity against Escherichia coli after 24 to 48 hrs by microdilution method; format: functional; in short: as §1
[10] = Cytotoxicity against human Erythroid progenitor cells assessed as maximum safe concentration after 48 hrs by CellTiter-blue assay; format: cell-based; details: read-out: Activity
In short: (§2)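 Normal human erythroid progenitor cells, expanded from umbilical cord blood, plated at 25000 cells/well immediately before compound addition (added as a 5× predilution in culture medium). Viability by CellTiter-Blue fluorescence 48 h after addition, normalized to untreated cells set as 100%.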

Pseudomonas aeruginosa = experiment: Antibacterial activity against Pseudomonas aeruginosa after 24 to 48 hrs by microdilution method; format: functional; in short: as §1
Bacillus subtilis [11] = experiment: Inhibition of Bacillus subtilis RNA polymerase using [alpha-32P]-UTP at 1 mM pretreated for 5 mins measured after 15 mins by electrophoresis analysis
In short: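 Reconstituted B. subtilis RNAP σA holoenzyme (6 nM) with supercoiled pLK7 template carrying the rrnB P1 promoter (4 ng/μL). Nucleotides: ATP/CTP/GTP 200 μM, UTP 10 μM plus 2 μM [α-³²P]-UTP. Compound at 1 mM; 5 min preincubation at 30 °C, started with RNAP, stopped after 15 min with formamide/EDTA.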

[12] = Induction of apoptosis in human Erythroid progenitor cells assessed as caspase 3/7 activation after 4 hrs by Caspase-Glo 3/7 assay
In short: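 Cord-blood-derived human erythroid progenitor cells plated at 25000 cells/well and exposed to compound prediluted in medium. Caspase 3/7 activation read by Caspase-Glo 3/7 luminescence 4 h after addition, normalized to untreated control cells set as 100%.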

[13] = Cytotoxicity against human Erythroid progenitor cells assessed as cell viability after 48 hrs by CellTiter-blue assay; format: cell-based; in short: as §2
Enterococcus faecium [14] = experiment: Antibacterial activity against vancomycin-resistant Enterococcus faecium VanA419/ana after 24 to 48 hrs by microdilution method; format: functional
In short: (§3)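 Broth microdilution MIC on clinical isolates from Teaching Hospital Olomouc, stored at −80 °C. Compounds were serially diluted in brain heart infusion broth over 200–1.56 μg/mL (sometimes extended to 0.78 μg/mL), with an inoculum of 10⁵⁻⁶ CFU/ml per well. Plates were incubated at 37 °C and read at 24/48 h. MIC was taken as the lowest concentration inhibiting growth.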

Staphylococcus aureus [15] = experiment: Antibacterial activity against methicillin-resistant Staphylococcus aureus 4591 after 24 to 48 hrs by microdilution method; format: functional; in short: as §3
[16] = tested on: Staphylococcus epidermidis; experiment: Antibacterial activity against methicillin-resistant Staphylococcus epidermidis 8700/B after 24 to 48 hrs by microdilution method; format: functional; in short: as §3
[17] = tested on: Staphylococcus haemolyticus; experiment: Antibacterial activity against fluoroquinolone-resistant Staphylococcus haemolyticus 16568 after 24 to 48 hrs by microdilution method; format: functional; in short: as §3

Row | Structure (SMILES) | MIC (Enterococcus faecalis [2]) | MIC (Enterococcus faecium [3]) | MIC (Enterococcus faecalis [4]) | MIC (Escherichia coli) | MIC (Enterococcus faecalis [7]) | MNTC at 48 h [10] | MIC (Pseudomonas aeruginosa) | MIC (Bacillus subtilis [9]) | Activity [12] | IC50 [13] | MIC (Streptococcus agalactiae) | MIC (Enterococcus faecium [14]) | MIC [16] | MIC (Staphylococcus aureus [8]) | further results
1 | CCCCCCCCCCCCCCC[C@H](NC[C@@H](NC(=O)N[C@H](C(=O)O)C(C)C)[C@@H]1CCNC(=N)N1)C(=O)NCCCN[C@H](C(=O)O)[C@H](O[C@@H]1O[C@H](CN)[C@@H](O)[C@H]1O)[C@H]1O[C@@H](n2ccc(=O)[nH]c2=O)[C@H](O)[C@@H]1O | 4 µg/mL (≈ 3.79 µM) | 2 µg/mL (≈ 1.89 µM) | 4 µg/mL (≈ 3.79 µM) | – | – | – | – | – | – | – | – | – | – | – | MIC (Enterococcus faecium [1]): 4 µg/mL (≈ 3.79 µM); MIC (Staphylococcus aureus [5]): 2 µg/mL (≈ 1.89 µM); MIC (Staphylococcus aureus [6]): 4 µg/mL (≈ 3.79 µM)
2 | CCCCCCCCCCCCCCCCOP(=O)(CCN1C[C@@H](O)[C@H](O)C1)OC[C@H]1O[C@@H](n2ccc(=O)[nH]c2=O)[C@H](O)[C@@H]1O (single isomer, unassigned; diastereomer 2) | – | – | – | – | – | – | – | – | – | – | – | – | – | – | Activity (Enterococcus faecalis [7]): Active; Activity (Staphylococcus aureus [8]): Active; Activity (Bacillus subtilis [9]): Active; Activity (Streptococcus agalactiae): Active
3 | CN[C@H](CC(C)C)C(=O)N[C@H]1C(=O)N[C@@H](CC(N)=O)C(=O)N[C@H]2C(=O)N[C@H]3C(=O)N[C@H](C(=O)N[C@H](C(=O)O)c4cc(O)cc(O)c4-c4cc3ccc4O)[C@H](O)c3ccc(c(Cl)c3)Oc3cc2cc(c3O[C@@H]2O[C@H](CO)[C@@H](O)[C@H](O)[C@H]2O[C@H]2C[C@](C)(N)[C@H](O)[C@H](C)O2)Oc2ccc(cc2Cl)[C@H]1O [VANCOMYCIN] | 1 µg/mL (≈ 0.69 µM) | > 64 µg/mL | > 64 µg/mL | – | – | – | – | – | – | – | – | – | – | – | –
4 | CCCCCCCCCCCCCCCCOCCCOP(=O)(CCN1C[C@H](O)C[C@@H](O)C1)OC[C@H]1O[C@@H](n2ccc(=O)[nH]c2=O)[C@H](O)[C@@H]1O (some centres not stated) | – | – | – | > 200 µg/mL | 200 µg/mL (≈ 273 µM) | 31.2 µg/mL | > 200 µg/mL | 100 µg/mL (≈ 136 µM) | Non-toxic | 53 µg/mL (≈ 72.2 µM) | 6.25 µg/mL (≈ 8.52 µM) | – | – | – | inhibition (Bacillus subtilis [11]): inactive
5 | CN(C)[C@@H]1C(O)=C(C(N)=O)C(=O)[C@@]2(O)C(O)=C3C(=O)c4c(O)cccc4[C@@](C)(O)[C@H]3C[C@@H]12 [TETRACYCLINE] | – | – | – | – | – | – | – | 2 µg/mL (≈ 4.5 µM) | – | – | 1 µg/mL (≈ 2.25 µM) | – | – | – | –
6 | CCCCCCCCCCCCCCCCCCOP(=O)(CCN1C[C@@H](O)[C@H](O)C1)OC[C@H]1O[C@@H](n2ccc(=O)[nH]c2=O)[C@H](O)[C@@H]1O (some centres not stated) | – | – | – | > 200 µg/mL | 6.25 µg/mL (≈ 9.06 µM) | 15.6 µg/mL | > 200 µg/mL | 6.25 µg/mL (≈ 9.06 µM) | Non-toxic | 36 µg/mL (≈ 52.2 µM) | 3.13 µg/mL (≈ 4.54 µM) | 6.25 µg/mL (≈ 9.06 µM) | 6.25 µg/mL (≈ 9.06 µM) | 12.5 µg/mL (≈ 18.1 µM) | MIC (Staphylococcus aureus [15]): 200 µg/mL (≈ 290 µM)
7 | CCCCCCCCCCCCCCCCOP(=O)(CCN1C[C@H](O)C[C@H]1CO)OC[C@H]1O[C@@H](n2ccc(=O)[nH]c2=O)[C@H](O)[C@@H]1O (some centres not stated) | – | – | – | > 200 µg/mL | 6.25 µg/mL (≈ 9.25 µM) | 62.5 µg/mL | > 200 µg/mL | 3.13 µg/mL (≈ 4.63 µM) | Non-toxic | 116 µg/mL (≈ 172 µM) | 3.13 µg/mL (≈ 4.63 µM) | 6.25 µg/mL (≈ 9.25 µM) | 6.25 µg/mL (≈ 9.25 µM) | 100 µg/mL (≈ 148 µM) | –
8 | CCCCCCCCCCCCCCOP(=O)(CCN1C[C@@H](O)[C@H](O)C1)OC[C@H]1O[C@@H](n2ccc(=O)[nH]c2=O)[C@H](O)[C@@H]1O (some centres not stated) | – | – | – | > 200 µg/mL | 12.5 µg/mL (≈ 19.7 µM) | 31.2 µg/mL | > 200 µg/mL | 6.25 µg/mL (≈ 9.86 µM) | Non-toxic | 58 µg/mL (≈ 91.5 µM) | 6.25 µg/mL (≈ 9.86 µM) | 12.5 µg/mL (≈ 19.7 µM) | 12.5 µg/mL (≈ 19.7 µM) | 12.5 µg/mL (≈ 19.7 µM) | MIC (Staphylococcus aureus [15]): 25 µg/mL (≈ 39.4 µM); MIC [17]: 12.5 µg/mL (≈ 19.7 µM)
9 | CCCCCCCCCCCCCCC[C@@H](NC[C@@H](NC(=O)N[C@H](C(=O)O)C(C)C)[C@@H]1CCNC(=N)N1)C(=O)NCCCN[C@H](C(=O)O)[C@H](O[C@@H]1O[C@H](CN)[C@@H](O)[C@H]1O)[C@H]1O[C@@H](n2ccc(=O)[nH]c2=O)[C@H](O)[C@@H]1O | 2 µg/mL (≈ 1.89 µM) | 0.25 µg/mL (≈ 0.237 µM) | 4 µg/mL (≈ 3.79 µM) | – | – | – | – | – | – | – | – | – | – | – | MIC (Enterococcus faecium [1]): 0.5 µg/mL (≈ 0.473 µM); MIC (Staphylococcus aureus [5]): 2 µg/mL (≈ 1.89 µM); MIC (Staphylococcus aureus [6]): 4 µg/mL (≈ 3.79 µM)
10 | O=C(N[C@H](CO)[C@H](O)c1ccc([N+](=O)[O-])cc1)C(Cl)Cl [CHLORAMPHENICOL] | – | – | – | – | – | – | – | – | – | – | 2 µg/mL (≈ 6.19 µM) | – | – | – | –
